{
  "source": "the M2OR odorant receptor database",
  "data": [
    {"biological_target": "T1, OR2G2 (Homo sapiens) (UniProt Q8NGZ5)", "T1 sequence (whole entry)": "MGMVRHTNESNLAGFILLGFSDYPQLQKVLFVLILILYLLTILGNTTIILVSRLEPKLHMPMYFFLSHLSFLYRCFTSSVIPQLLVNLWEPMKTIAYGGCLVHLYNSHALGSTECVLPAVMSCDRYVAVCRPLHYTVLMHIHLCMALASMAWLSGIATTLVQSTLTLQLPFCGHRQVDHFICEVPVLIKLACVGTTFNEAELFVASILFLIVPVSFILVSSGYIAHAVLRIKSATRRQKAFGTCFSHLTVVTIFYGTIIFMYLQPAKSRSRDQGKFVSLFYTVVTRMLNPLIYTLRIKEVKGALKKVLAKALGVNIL", "settings": "stereoisomer not certain", "in_short": "(§1)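 Each receptor–molecule pair is labelled responsive or non-responsive (inactive) according to whether the original authors judged the measured signal statistically different from baseline. The data were taken from the main text and supplementary material of published papers and checked for typos and inconsistencies. Assay methods differed by source, with transient luciferase assays in mammalian cell lines being common.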", "values": [
      {"smiles": "CC(C)(C)C1CCCCC1OCCCCO", "note": "(stereo unspecified)", "odorant receptor agonist call": "inactive"},
      {"smiles": "C=CCOC(=O)COCCC(C)C", "odorant receptor agonist call": "inactive"},
      {"smiles": "Cc1ccc(C(C)C)cc1O", "odorant receptor agonist call": "inactive"},
      {"smiles": "OCc1ccccc1", "odorant receptor agonist call": "inactive"},
      {"smiles": "Cc1occc(=O)c1OC(=O)C(C)C", "odorant receptor agonist call": "active"},
      {"smiles": "CCc1ccc(CC(C)(C)C=O)cc1", "odorant receptor agonist call": "inactive"},
      {"smiles": "CCCCCC1COCCC1OC(C)=O", "note": "(stereo unspecified)", "odorant receptor agonist call": "inactive"},
      {"smiles": "CCCC(C)C(=O)OCC", "note": "(stereo unspecified)", "odorant receptor agonist call": "inactive"},
      {"smiles": "CC1CC(C)(c2ccccc2)CO1", "note": "(stereo unspecified)", "odorant receptor agonist call": "inactive"},
      {"smiles": "CC(CC=O)c1ccc(C(C)(C)C)cc1", "note": "(stereo unspecified)", "odorant receptor agonist call": "inactive"},
      {"smiles": "CCCCCCCCC(OC(C)=O)OC(C)=O", "odorant receptor agonist call": "inactive"},
      {"smiles": "CCC(=O)C=CC1C(C)=CCCC1(C)C", "note": "(stereo unspecified)", "odorant receptor agonist call": "inactive"},
      {"smiles": "CC(C)CCCC(C)(C)O", "odorant receptor agonist call": "inactive"},
      {"smiles": "CC(C)=CCCC(C)=CCO", "odorant receptor agonist call": "inactive"},
      {"smiles": "CC(C)=CCCC(C)CC=O", "note": "(stereo unspecified)", "odorant receptor agonist call": "inactive"},
      {"smiles": "C=CC(C)(O)CCC=C(C)CCC=C(C)C", "note": "(stereo unspecified)", "odorant receptor agonist call": "inactive"},
      {"smiles": "CC1=CCC2CC1C2(C)C", "note": "(stereo unspecified)", "odorant receptor agonist call": "inactive"},
      {"smiles": "CC(=O)C=CC1=C(C)CCCC1(C)C", "odorant receptor agonist call": "inactive"}
    ]},
    {"biological_target": "T2, OR2H2 (Homo sapiens) (UniProt O95918)", "T2 sequence (whole entry)": "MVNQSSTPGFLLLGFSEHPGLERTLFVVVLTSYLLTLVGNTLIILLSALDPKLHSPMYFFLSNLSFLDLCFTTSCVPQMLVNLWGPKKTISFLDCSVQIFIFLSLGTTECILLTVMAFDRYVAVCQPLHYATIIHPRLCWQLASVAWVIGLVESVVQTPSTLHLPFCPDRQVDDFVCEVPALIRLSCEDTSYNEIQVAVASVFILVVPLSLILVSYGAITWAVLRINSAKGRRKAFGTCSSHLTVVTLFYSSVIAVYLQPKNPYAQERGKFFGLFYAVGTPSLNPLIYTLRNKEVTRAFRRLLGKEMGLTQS", "settings": "stereoisomer not certain", "in_short": "as §1", "values": [
      {"smiles": "CCCCCC=CC=O", "odorant receptor agonist call": "active"},
      {"smiles": "CCCC=CC=CC=O", "odorant receptor agonist call": "active"},
      {"smiles": "CCCCCCCC(=O)[O-].[H+]", "odorant receptor agonist call": "inactive"},
      {"smiles": "CCCCCC=O", "odorant receptor agonist call": "inactive"},
      {"smiles": "CCCCCCCCCCCC=O", "odorant receptor agonist call": "inactive"},
      {"smiles": "CC(C=O)=CCC(C)CC(C)C", "note": "(stereo unspecified)", "odorant receptor agonist call": "inactive"},
      {"smiles": "CC(C)=CCCC(C)CC=O", "note": "(stereo unspecified)", "odorant receptor agonist call": "active"},
      {"smiles": "CCCCCCCCO", "odorant receptor agonist call": "inactive"}
    ]}
  ]
}
